Measurements taken from the array DNA melting data of Ke et al. (doi:10.1101/2024.01.08.574731).

What was measured:
[1] = melting temperature; fluorescence melt of hairpins on a sequencing array, two-state fit, raised by 9.35 °C to match UV melts; settings: sodium 0.088 M
Procedure, shortened: (§1)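 Cy3 signals were normalised both to pre-quench Cy3 and to control constructs. They came from library hairpins carrying annealed Cy3 and quencher oligos on a sequenced MiSeq flow cell, imaged in 50 mM Na-HEPES pH 8.0, 25 mM NaCl, in 2.5 °C steps up to 60 °C. Bootstrapped two-state fits gave melting temperature and folding enthalpy, and four replicates were combined by inverse variance. Fitted temperatures were then raised by 9.35 °C to match UV melts.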

[2] = folding enthalpy; higher = less favourable; fluorescence melt of hairpins on a sequencing array, two-state fit; settings: sodium 0.088 M
Procedure, shortened: as §1

Sequence | Tm [1] [°C] | folding enthalpy [2] [kcal/mol]
GGGTAGCGAAAGCTGCCC (((.(((....))).))) | 69.2 | -33.5
GGGTAGGCGAAAGCCCCC (((..(((....)))))) | 53 | -16.9
GGGTAGGGAAACCTACTC (.(((((....))))).) | 44.6 | -18.7
GGGTAGGGAAACCTGCTC (.(.(((....))).).) | 36.5 | -14.8
GGGTAGGGAAACCTGTCC ((..(((....)))..)) | 32.3 | -17.2
GGGTAGGGAAACTTGCCC (((.(.(....).).))) | 35.6 | -20.4
GGGTATCGAAAGATCCC (((.(((....)))))) | 49.7 | -30.6
GGGTATGGAAACGTACTC (.(((.(....).))).) | 30.7 | -13.4
GGGTCAACGAAAGTTCCC (((..(((....)))))) | 34.7 | -18.8
GGGTCAGCGAAAGCTCCC (((..(((....)))))) | 42.7 | -17.7
GGGTCCACGAAAGTGCCC (((..(((....)))))) | 40.8 | -17.9
GGGTCCGAAAGGAGCCC ((((((....))).))) | 68.5 | -15.6
GGGTCCGAAAGGAGTCCC ((((((....)))..))) | 46.5 | -19.6
GGGTCCTCGAAAGAGCCC (((..(((....)))))) | 40 | -15.3
GGGTCGGGAAACCGGCTC (.(.(((....))).).) | 47.9 | -21.1
GGGTCGGGAAACCGGTCC ((..(((....)))..)) | 47.2 | -28.5
GGGTCTCGAAAGAGCCCC (((.(((....))).))) | 57.4 | -37.9
GGGTCTGGAAACAGACTC (.(((((....))))).) | 52 | -21.9
GGGTCTGGAAACGGACCC (((((.(....).))))) | 59.3 | -51.6
GGGTGACGAAAGTCTCCC (((.(((....))).))) | 60.3 | -36.2
GGGTGAGCGAAAGCTCCC (((..(((....)))))) | 49.1 | -12.6
GGGTGCCGAAAGGCCCC (((.(((....)))))) | 67.2 | -21.8
GGGTGCCGAAAGGCCCCC (((.(((....))).))) | 66.8 | -15.6

Sequence | Tm [1] [°C] | folding enthalpy [2] [kcal/mol]
GGGTGCGAAAGCACTCCC ((((((....)))..))) | 53.5 | -10.4
GGGTGCGAAAGCATGCCC ((((((....)))..))) | 49.6 | -15.7
GGGTGCGGAAACACACCC (((((.(....).))))) | 54.8 | -37.6
GGGTGCGGAAACGCACTC (.(((((....))))).) | 59.4 | -12
GGGTGCGGAAACGCGTCC ((..(((....)))..)) | 50.9 | -19.7
GGGTGGGCGAAAGCCCCC (((..(((....)))))) | 54.5 | -12
GGGTGGGGAAACCCATCC ((.((((....)))).)) | 54.2 | -34.7
GGGTGTCCGAAAGGACCC (((..(((....)))))) | 55 | -14
GGGTGTGGAAACACGCCC (((.(((....))).))) | 62.5 | -39.6
GGGTGTGGAAACGCACCC (((((.(....).))))) | 60 | -45.2
GGGTTAGGAAACTAATCC ((.((((....)))).)) | 42.7 | -35.1
GGGTTCCCGAAAGGGCCC (((..(((....)))))) | 47.7 | -18.6
GGGTTCCGAAAGGACCCC (((.(((....))).))) | 58.1 | -39.5
GGGTTCCGAAAGGAGCCC (((.(((....))).))) | 67.1 | -39.8
GGGTTCGAAAGAAACCCC ((((((....)))..))) | 52.5 | -18.5
GGGTTCGAAAGAAGTCCC ((((((....)))..))) | 32.7 | -20.2
GGGTTCGAAAGAATACCC ((((((....)))..))) | 40.5 | -24.9
GGGTTCGAAAGAATCCC ((((((....))).))) | 52 | -29
GGGTTCGGAAACGAGCCC (((.(((....))).))) | 58.1 | -57.9
GGGTTCGGAAACGGACCC ((((.((....)).)))) | 59.6 | -46.2
GGGTTGGAAACAACCC ((((((....)))))) | 64.7 | -38.2
GGGTTGGGAAACCAACCC (((((((....))))))) | 69.3 | -32.3
GGGTTGGGAAACTAGCCC (((.(.(....).).))) | 42 | -21.4

Sequence | Tm [1] [°C] | folding enthalpy [2] [kcal/mol]
GGGTTGGGAAACTGACCC ((((..(....)..)))) | 45.1 | -26.5
GGGTTTCGAAAGAATCCC (((.(((....))).))) | 50.1 | -36.6
GGGTTTGAAAAAACCC ((((((....)))))) | 58.4 | -40
GGGTTTGGAAACAAACTC (.(((((....))))).) | 46.6 | -29.8
GGTAAAGAAATTTACC ((((((....)))))) | 40.1 | -26
GGTAAAGGAAACTTTGCC ((.((((....)))).)) | 42.6 | -28.6
GGTAACCCGAAAGGGACC (((..(((....)))))) | 36.5 | -14.9
GGTAACCGAAAGGTCACC (((.(((....))).))) | 48.2 | -25
GGTAACGAAAGTTAACC ((((((....))).))) | 45.3 | -18.2
GGTAACGAAAGTTCACC ((((((....))).))) | 38.3 | -21.2
GGTAACGAAAGTTTAACC ((((((....)))..))) | 33.8 | -15.7
GGTAACGGAAACGTTACC (((((((....))))))) | 63.2 | -45.6
GGTAAGCCGAAAGGCACC (((..(((....)))))) | 42 | -15.4
GGTAATCGAAAGATCACC (((.(((....))).))) | 39.2 | -25.6
GGTACACGAAAGTGCACC (((.(((....))).))) | 52.3 | -33.9
GGTACAGGAAACTGTGCC ((.((((....)))).)) | 52.6 | -31.8
GGTACATCGAAAGATACC (((..(((....)))))) | 29.7 | -11.5
GGTACCCGAAAGGGCACC (((.(((....))).))) | 55.6 | -32.3
GGTACCGAAAGGTAACC ((((((....))).))) | 53.4 | -26.9
GGTACCGAAAGGTATACC ((((((....)))..))) | 41.4 | -15.3
GGTACCGAAAGGTCAACC ((((((....)))..))) | 34.5 | -15.3
GGTACCGAAAGGTTACC ((((((....))).))) | 50 | -26.4
